Like-named read-outs stand apart in the source and are kept apart here. Each block holds one molecule with its values, some of them ahead of it.
Assays:
αIIbβ3 [1] = settings: cited from earlier work
platelets = settings: cited from earlier work
[2] = Plasma protein binding by rapid equilibrium dialysis; type: in vitro ADME; settings: human, platelet-free human plasma
αIIbβ3 [3] = target: T1, αIIbβ3 (Homo sapiens, UniProt P05106+P08514); test: LIBS AP5 epitope exposure on platelet αIIbβ3; type: cell-based; settings: washed human platelets; tirofiban 0.17 μM, m-tirofiban 16 μM, Hr10 7.6 μM
T1 sequence (P08514 32-887 limits assumed): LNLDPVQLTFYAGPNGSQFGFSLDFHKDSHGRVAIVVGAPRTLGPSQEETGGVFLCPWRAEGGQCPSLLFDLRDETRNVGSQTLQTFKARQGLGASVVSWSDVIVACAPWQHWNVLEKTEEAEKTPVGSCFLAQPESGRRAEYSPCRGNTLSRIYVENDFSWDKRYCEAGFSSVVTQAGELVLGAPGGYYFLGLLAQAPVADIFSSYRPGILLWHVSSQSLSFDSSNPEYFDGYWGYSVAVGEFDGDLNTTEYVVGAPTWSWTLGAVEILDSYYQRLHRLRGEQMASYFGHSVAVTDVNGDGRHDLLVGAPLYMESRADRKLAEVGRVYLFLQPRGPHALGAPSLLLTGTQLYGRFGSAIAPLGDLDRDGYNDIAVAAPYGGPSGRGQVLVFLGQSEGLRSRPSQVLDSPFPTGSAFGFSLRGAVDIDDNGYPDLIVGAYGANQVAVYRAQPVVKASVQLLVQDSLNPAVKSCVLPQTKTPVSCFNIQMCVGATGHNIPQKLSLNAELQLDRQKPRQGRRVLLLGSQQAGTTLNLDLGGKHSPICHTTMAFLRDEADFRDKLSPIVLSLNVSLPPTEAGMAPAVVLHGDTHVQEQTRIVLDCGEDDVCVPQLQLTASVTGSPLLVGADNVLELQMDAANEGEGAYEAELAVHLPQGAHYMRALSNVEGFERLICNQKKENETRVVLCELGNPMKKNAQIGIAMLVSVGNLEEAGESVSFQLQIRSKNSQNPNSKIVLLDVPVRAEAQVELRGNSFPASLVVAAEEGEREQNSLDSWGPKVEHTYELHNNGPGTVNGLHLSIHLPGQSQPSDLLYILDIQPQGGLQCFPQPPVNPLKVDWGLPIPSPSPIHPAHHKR
T1 sequence (P08514 891-1039 partner limits assumed): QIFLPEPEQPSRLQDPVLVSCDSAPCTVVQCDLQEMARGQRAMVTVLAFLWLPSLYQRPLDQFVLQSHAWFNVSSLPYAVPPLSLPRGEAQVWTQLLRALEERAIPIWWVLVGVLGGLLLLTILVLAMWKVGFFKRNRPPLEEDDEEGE
T1 sequence (P05106 27-788): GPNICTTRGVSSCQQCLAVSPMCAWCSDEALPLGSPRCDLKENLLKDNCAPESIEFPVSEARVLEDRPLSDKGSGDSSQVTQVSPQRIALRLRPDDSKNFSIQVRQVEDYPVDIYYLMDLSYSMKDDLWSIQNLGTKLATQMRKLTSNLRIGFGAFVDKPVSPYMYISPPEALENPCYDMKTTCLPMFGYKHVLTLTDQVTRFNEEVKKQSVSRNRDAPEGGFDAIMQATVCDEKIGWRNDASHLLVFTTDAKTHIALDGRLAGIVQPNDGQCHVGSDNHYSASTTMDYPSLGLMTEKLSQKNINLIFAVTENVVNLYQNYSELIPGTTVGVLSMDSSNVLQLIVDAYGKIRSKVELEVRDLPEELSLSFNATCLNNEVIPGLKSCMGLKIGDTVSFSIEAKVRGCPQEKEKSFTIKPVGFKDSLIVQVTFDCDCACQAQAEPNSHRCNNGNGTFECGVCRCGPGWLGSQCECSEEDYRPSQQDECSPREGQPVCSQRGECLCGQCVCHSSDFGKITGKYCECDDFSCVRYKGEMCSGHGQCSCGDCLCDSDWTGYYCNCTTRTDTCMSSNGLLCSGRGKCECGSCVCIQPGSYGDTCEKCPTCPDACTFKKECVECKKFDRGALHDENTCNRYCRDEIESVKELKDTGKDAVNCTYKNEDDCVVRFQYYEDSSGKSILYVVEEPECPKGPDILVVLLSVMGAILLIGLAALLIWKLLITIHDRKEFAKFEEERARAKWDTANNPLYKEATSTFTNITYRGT
Outline: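 Washed platelets came from citrated blood of drug-free donors: PRP was spun with PGE1 (20 ng/ml final), washed in Ringer's citrate-dextrose, and resuspended in Tyrode's buffer (pH 7.4, 0.02% BSA, 1 mM Ca²⁺/Mg²⁺). Buffer or test compound was preincubated 20 min at RT without stirring, then ADP (20 µM) plus Alexa647-AP5 (10 µg/mL) was added for 30 min at RT. Samples were diluted, fixed in 2% paraformaldehyde, and read by flow-cytometric MFI. Mean + s.e., n = 4 donors.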

platelets in whole blood = test: ADP-induced platelet aggregation in 1:1 diluted whole blood; type: cell-based; settings: Homo sapiens, read-out: IC50agg
αIIbβ3 [4] = target: T1, αIIbβ3; test: ODE model of inhibitor occupancy of αIIbβ3; settings: ODEs Eq 16-22
human PRP = test: Thrombin-induced clot retraction in platelet-rich plasma; type: cell-based; settings: read-out: IC50clot
C57BL/6J mice [5] = test: Thrombin-induced femoral vein thrombosis model; type: in vivo, mouse; settings: bolus tirofiban 0.025 μg/g, m-tirofiban 0.3 μg/g
C57BL/6J mice [6] = test: Tail vein bleeding model; type: in vivo, mouse; settings: at the dose that suppressed femoral VT

Molecule: fibrinogen
Kd (αIIbβ3 [1]; read-out: Kd,F of fibrinogen to αIIbβ3, assumed in ODE model ref 58): 143 nM

Molecule: N=C(N)c1ccc(C(=O)N[C@@H](Cc2ccc([N+](=O)[O-])cc2)C(=O)N2CCc3nn(CC(=O)O)cc3C2)cc1 [UR-2922]
Kd (αIIbβ3 [1]; read-out: mean Kd to αIIbβ3): 0.3 nM | IC50clot/IC50agg ratio (platelets): 20.63

fraction unbound at 24 h, 2 µM [2]: 0.413 ± 0.0303 | AP5 epitope expression above that seen with ADP (or thrombin) alone (αIIbβ3 [3]): large increase | IC50 (platelets in whole blood): 6 ± 0.58 nM | concentration for 50% occupancy of αIIbβ3 (50% OCCL:T) (αIIbβ3 [4]; 1:1 diluted whole blood): 26.5 nM | concentration for 50% occupancy of αIIbβ3 (50% OCCL:T) (αIIbβ3 [4]; undiluted whole blood): 38.0 nM | IC50 (human PRP): 162 ± 61 nM | bleeding time vs PBS (C57BL/6J mice [6]): prolonged bleeding time | bleeding vs PBS (C57BL/6J mice [6]): significant bleeding
Molecule: CCCCS(=O)(=O)N[C@@H](Cc1ccc(OCCCCC2CCNCC2)cc1)C(=O)O [tirofiban]
total accumulation of fibrin vs untreated (C57BL/6J mice [5]): significant only at a p-value of 0.0606 | Kd (αIIbβ3 [1]; read-out: Kd for pretreated (inactive) αIIbβ3): 15 nM

Source: publication PMC11452527 (Nature Communications, 2024)
